25 molecules from ChEMBL document CHEMBL1153504, “Short-acting 5-(trifluoromethyl)pyrido[4,3-d]pyrimidin-4(3H)-one derivatives as orally-active calcium-sensing receptor antagonists” (Bioorg Med Chem Lett, 2009) can be followed below.

For data set [1], the system named is Rattus norvegicus. The data set is described as follows: Induction of bone formation in Sprague-Dawley rat assessed as stimulation of PTH level in plasma at dose 10 mg/kg, po by ELISA. In kind it is functional. In short, it runs like this: (§1)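 Male Sprague-Dawley rats, n = 5/6, given a single iv or po dose. Plasma PTH 1-84 measured by an ELISA specific for full-length rat PTH 1-84. Earliest sampling at ~2 min; comparison against baseline in vehicle-treated animals.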

Data set [2] can be described thus: (§2) Volume of distribution at steady state in Sprague-Dawley rat at 1 mg/kg, iv. In kind it is ADME, organism-based. The settings on record: Sprague-Dawley, in vivo, read-out: Vdss. Further details: dose 1 mg/kg, route intravenous. In short, it runs like this: (§3)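 Male Sprague-Dawley rats, n = 2–5. iv dosing in glycerol formal containing 2% DMSO; po dosing as a spray dried dispersion. Plasma compound levels followed for PK parameters.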

For data set [3], the species on record is Rattus norvegicus. The data set is described as follows: Ratio of half life for 1-aminobenzotriazole led P450 inactivator pretreated Sprague-Dawley rat to half life for normal Sprague-Dawley rat. Format: ADME, organism-based. As to conditions: in vivo.
Data set [4] can be described thus: Tmax in Sprague-Dawley rat at 1 mg/kg, iv. As to conditions: in vivo. In kind it is ADME, organism-based. Also on record: dose 1 mg/kg, route intravenous. A digest of the protocol: as §3
Data set [5] in a line: Cmax in Sprague-Dawley rat at 10 mg/kg, po. Further details: dose 10 mg/kg, route oral. The settings on record: in vivo. Format: ADME, organism-based. In short, it runs like this:
as §3

Data set [6] is described as follows: AUC in Sprague-Dawley rat at 1 mg/kg, iv. Format: ADME, organism-based. Also on record: dose 1 mg/kg, route intravenous. As to conditions: plasma. A digest of the protocol: as §3
For data set [7], the system named is Rattus norvegicus. The data set can be described thus: Induction of bone formation in Sprague-Dawley rat assessed as transient stimulation of PTH level in plasma at dose 10 mg/kg, po administered for 5 days measured on day 5 by ELISA. In kind it is functional, organism-based. Further details: dose 10 mg/kg.
The test system of data set [8] is Rattus norvegicus. The data set is described as follows: Induction of bone formation in Sprague-Dawley rat assessed as sustained elevation of PTH level in plasma at dose 10 mg/kg, po administered for 5 days measured on day 5 by ELISA. In kind it is functional, organism-based. Further details: dose 10 mg/kg. For orientation: ELISA stands for enzyme-linked immunosorbent assay.

A short description of data set [9]: (§4) Terminal half life in Sprague-Dawley rat at 1 mg/kg, iv. Format: ADME, organism-based. Also on record: dose 1 mg/kg, route intravenous. The settings on record: Sprague-Dawley, in vivo, read-out: beta t1/2 (converted). A digest of the protocol: as §3
Data set [10] is described as follows: Cmax in Sprague-Dawley rat at 1 mg/kg, iv. Format: ADME, organism-based. Also on record: dose 1 mg/kg, route intravenous. The settings on record: in vivo. A digest of the protocol: as §3
Data set [11] in a line: Antagonist activity at human calcium receptor expressed in HEK293 cells assessed as inhibition of extracellular calcium-induced release of intracellular calcium strores into cytosol by FLIPR assay. Format: functional, cell-based. Background: A change in cytosolic calcium serves as a functional read-out for many receptors and channels.
Data set [12] concerns Rattus norvegicus. The data set is described as follows: Induction of bone formation in Sprague-Dawley rat assessed as transient stimulation of PTH level in plasma at dose 10 mg/kg, po on day 1 by ELISA. Also on record: dose 10 mg/kg. Format: functional, organism-based.
Data set [13] concerns Rattus norvegicus. The data set is described as follows: Induction of bone formation in Sprague-Dawley rat assessed as stimulation of PTH level in plasma at 1 mg/kg, iv after 2 mins by ELISA. Format: functional. In short, it runs like this: as §1
The species named for data set [14] is Rattus norvegicus. The data set can be described thus: Ratio of AUC for 1-aminobenzotriazole led P450 inactivator pretreated Sprague-Dawley rat to AUC for normal Sprague-Dawley rat. Format: ADME, organism-based. The settings on record: in vivo.
Data set [15] can be described thus: Plasma clearance in 1-aminobenzotriazole led P450 inactivator pretreated Sprague-Dawley rat at 1 mg/kg, iv. In kind it is ADME, organism-based. Also on record: dose 1 mg/kg, route intravenous.
The nature of data set [16]: Plasma clearance in Sprague-Dawley rat at 1 mg/kg, iv. In kind it is ADME, organism-based. Also on record: dose 1 mg/kg, route intravenous. A digest of the protocol:
as §3

For data set [17], the system named is Rattus norvegicus. The data set can be described thus: Induction of bone formation in Sprague-Dawley rat assessed as stimulation of PTH level in plasma at 1 mg/kg, iv after 2 mins relative by ELISA to basal level. In kind it is functional. A digest of the protocol: as §1
Data set [18] relates to Rattus norvegicus. Described as §2. In kind it is ADME, organism-based. The settings on record: in vivo. Also on record: dose 1 mg/kg, route intravenous. A digest of the protocol: as §3
Data set [19] relates to Rattus norvegicus. The description is as §4. Format: ADME, organism-based. Also on record: dose 1 mg/kg, route intravenous. As to conditions: in vivo. In short, it runs like this:
as §3

The nature of data set [20]: Half life in human. In kind it is ADME, organism-based. As to conditions: in vivo.
Data set [21] addresses Voltage-gated inwardly rectifying potassium channel KCNH2 (Homo sapiens, UniProt Q12809). The data set is described as follows: Inhibition of human ERG.

In general, Tmax refers to the time at which the peak concentration occurs. The term Cmax denotes the maximum level reached in the sampled fluid or tissue. In general, AUC refers to concentration integrated over time. Low values mean low exposure, high ones high exposure. One may read the IC50 as the point on the concentration scale where inhibition reaches its midpoint. What is called clearance is the volume of plasma or blood freed of the substance per unit of time. What is called Vdss is a proportionality between amount in the body and measured concentration, not a real space. Higher therefore signals wide distribution into tissue.

Calls of active or inactive are those of the source. No cut-off for these calls is given here.

Sequence of Voltage-gated inwardly rectifying potassium channel KCNH2 (Q12809 whole entry): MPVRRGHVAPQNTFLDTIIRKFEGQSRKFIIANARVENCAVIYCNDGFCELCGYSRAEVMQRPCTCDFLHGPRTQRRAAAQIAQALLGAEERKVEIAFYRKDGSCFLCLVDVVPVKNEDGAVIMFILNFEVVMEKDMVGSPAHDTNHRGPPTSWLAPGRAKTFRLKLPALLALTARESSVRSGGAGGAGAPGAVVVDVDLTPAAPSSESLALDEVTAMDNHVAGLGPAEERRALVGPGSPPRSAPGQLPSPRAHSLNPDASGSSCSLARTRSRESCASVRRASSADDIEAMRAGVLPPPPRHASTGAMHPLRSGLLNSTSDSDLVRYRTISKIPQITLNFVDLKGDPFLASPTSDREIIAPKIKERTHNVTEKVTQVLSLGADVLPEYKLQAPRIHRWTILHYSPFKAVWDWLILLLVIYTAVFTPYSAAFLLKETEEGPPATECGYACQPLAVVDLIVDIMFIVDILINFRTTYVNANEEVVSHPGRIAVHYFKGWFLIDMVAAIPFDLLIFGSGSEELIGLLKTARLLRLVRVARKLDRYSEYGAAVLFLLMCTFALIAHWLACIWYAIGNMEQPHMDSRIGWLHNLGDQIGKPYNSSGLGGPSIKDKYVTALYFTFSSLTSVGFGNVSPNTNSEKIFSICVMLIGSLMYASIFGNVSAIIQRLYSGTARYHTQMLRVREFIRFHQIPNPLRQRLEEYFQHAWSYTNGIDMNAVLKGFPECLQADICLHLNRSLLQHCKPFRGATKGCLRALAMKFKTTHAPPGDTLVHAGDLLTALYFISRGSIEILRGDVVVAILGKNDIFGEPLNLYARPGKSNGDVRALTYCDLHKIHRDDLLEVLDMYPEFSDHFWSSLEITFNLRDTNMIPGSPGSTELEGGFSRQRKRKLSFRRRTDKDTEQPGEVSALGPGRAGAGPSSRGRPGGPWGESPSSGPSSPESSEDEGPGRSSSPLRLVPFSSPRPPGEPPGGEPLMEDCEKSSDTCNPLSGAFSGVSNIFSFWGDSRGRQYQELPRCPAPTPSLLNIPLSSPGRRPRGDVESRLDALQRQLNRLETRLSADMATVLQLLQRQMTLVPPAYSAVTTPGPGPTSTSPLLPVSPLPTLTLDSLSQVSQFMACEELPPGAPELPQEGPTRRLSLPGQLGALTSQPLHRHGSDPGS

As for `C[C@H](Cc1ccccc1)n1c(-c2ccccc2O)nc2ccnc(C(F)(F)F)c2c1=O`, the Activity in data set [1] worked out at 620 pg/mL; in data set [13], 921 pg/mL. Further, in [2], the Vd was 1.4 L/kg. The Ratio in data set [3] is 7; in data set [14], 4. Besides, in data set [4], the Tmax was found to be 30 min. Besides, the Cmax in [5] is 350 ng/mL; in data set [10] it was 125 ng/mL. In data set [6], this molecule showed an AUC of 518 ng·h/mL. The outcome in data set [7] and in [12] was Active. The outcome in data set [8] was inactive. For the same molecule, the half-life in data set [9] was 36 min. The IC50 in data set [11] worked out at 41 nM. Besides, the clearance came to 7.8 mL/min/kg in data set [15] and 32.2 mL/min/kg in [16].
For `C[C@H](Cc1ccc(F)c(F)c1)n1c(-c2ncccc2O)nc2ccnc(C(F)(F)F)c2c1=O`, the Activity is 599 pg/mL in data set [1] and 1303 pg/mL in [13]. Also, the Vd in data set [2] is 8.6 L/kg. In data set [4], the Tmax is 18 min. The “fold change (FC)” value in data set [17] is recorded as 10. Moreover, the Cmax in data set [5] worked out at 165 ng/mL; in data set [10] it was 133 ng/mL. The molecule also came in with an AUC in data set [6] of 364 ng·h/mL. Further, the outcome in [7] and in [12] was Active. Also, in data set [8], the outcome was inactive. For the same molecule, the half-life in [9] was 234 min. The IC50 in data set [11] was 8 nM. In [16], this molecule yielded a clearance of 46.5 mL/min/kg.
As to `O=c1c2c(OC3CCC3)nccc2nc(-c2ccccc2O)n1CCc1ccccc1`, in [11], the IC50 is 435 nM.
As for `C[C@H](Cc1ccccc1)n1c(-c2ncccc2Cl)nc2ccnc(C(F)(F)F)c2c1=O`, in data set [18], the Vdss was found to be 6 L/kg. In [6], the AUC came to 810 ng·h/mL. The “beta t1/2” value in data set [19] was 57 min. The IC50 in [11] was determined as 79 nM.
Take `CC(C)Oc1nccc2nc(-c3ccccc3O)n(CCc3ccccc3)c(=O)c12`: the IC50 in [11] stood at 224 nM.
Consider `O=c1c2c(C(F)(F)F)nccc2nc(-c2ccccc2O)n1CCc1ccccc1`, for which, in data set [11], the IC50 was 50 nM.
As to `O=c1c2c(C(F)(F)F)nccc2nc(-c2ncccc2O)n1CCC1CCCCC1`, the Vd in data set [2] was 3.2 L/kg. In data set [6], this molecule showed an AUC of 490 ng·h/mL. Also, the half-life in data set [9] is 37.2 min. In addition, the IC50 in data set [11] was 36 nM. Besides, in data set [16], the clearance came out at 35.9 mL/min/kg.
Take `O=c1c2c(C(F)(F)F)nccc2nc(-c2ncccc2O)n1CCc1ccccc1F`: the concentration for half-maximal inhibition (IC50) in [11] came to 151 nM.
In the case of `C[C@H](Cc1ccccc1)n1c(-c2cccc(F)c2O)nc2ccnc(C(F)(F)F)c2c1=O`, the Vd in [2] amounted to 3.6 L/kg. In addition, the AUC in data set [6] turned out to be 528 ng·h/mL. Besides, in [9], the half-life was 91.8 min. Further, the IC50 in data set [11] was found to be 25 nM. The molecule also returned a clearance in data set [16] of 31.6 mL/min/kg.
As for `O=c1c2c(N3CCCC3)nccc2nc(-c2ccccc2O)n1CCc1ccccc1`, the IC50 in data set [11] was determined as 5320 nM.
For `C[C@H](Cc1ccccc1)n1c(-c2cscn2)nc2ccnc(C(F)(F)F)c2c1=O`, the half-inhibitory concentration (IC50) in data set [11] is 216 nM.
As for `O=c1c2c(Cl)nccc2nc(-c2ccccc2O)n1CCc1ccccc1`, in data set [11], the IC50 turned out to be 106 nM.
`O=c1c2c(C(F)(F)F)nccc2nc(-c2ccccc2O)n1CCc1ccccc1F`: the IC50 in data set [11] was 132 nM.
Turning to `COc1ccccc1CCn1c(-c2ncccc2O)nc2ccnc(C(F)(F)F)c2c1=O`, the IC50 in [11] was 76 nM.
Take `CC(C)(Cc1ccc2ccccc2c1)NC[C@@H](O)COc1cccc(Cl)c1C#N`: in data set [20], the half-life was 480 min. In addition, the result in data set [21] was Active.
For the molecule `Cc1cccnc1-c1nc2ccnc(C(F)(F)F)c2c(=O)n1[C@H](C)Cc1ccccc1`, the IC50 in [11] worked out at 226 nM.
Turning to `C[C@H](Cc1ccccc1)n1c(-c2ccccc2Cl)nc2ccnc(C(F)(F)F)c2c1=O`, the half-inhibitory concentration (IC50) in [11] came to 152 nM.
Take `Cc1nccc2nc(-c3ccccc3O)n(CCc3ccccc3)c(=O)c12`: the IC50 in data set [11] was 2990 nM.
With `C[C@@H](Cc1ccccc1)n1c(-c2ccccc2O)nc2ccnc(C(F)(F)F)c2c1=O`, the IC50 in data set [11] is 158 nM.
As for `O=c1c2c(C(F)(F)F)nccc2nc(-c2ccccc2Cl)n1CCc1ccccc1`, in [11], the IC50 was found to be 1070 nM.
For the molecule `CC(=O)Nc1cccnc1-c1nc2ccnc(C(F)(F)F)c2c(=O)n1[C@H](C)Cc1ccccc1`, the IC50 in data set [11] is 19 nM.
`C[C@H](Cc1ccccc1)n1c(-c2ncccc2C(F)(F)F)nc2ccnc(C(F)(F)F)c2c1=O` showed a Vdss in [18] of 2.9 L/kg. For the same molecule, the Tmax in data set [4] came to 78 min. Besides, the Cmax in data set [5] stood at 450 ng/mL; in [10] it was 100 ng/mL. Further, the AUC in [6] turned out to be 1200 ng·h/mL. Besides, the “beta t1/2” value in data set [19] was determined as 48 min. Also, the IC50 in data set [11] came to 64 nM.
For `O=c1c2c(C(F)(F)F)nccc2nc(-c2cccc(F)c2O)n1CCc1ccccc1`, the IC50 in data set [11] came out at 610 nM.
The same measure, in the same setting: in the case of `C[C@H](Cc1ccccc1)n1c(-c2ncccc2O)nc2ccnc(C(F)(F)F)c2c1=O` it was 22 nM; in that of `O=c1c2c(C(F)(F)F)nccc2nc(-c2cscn2)n1CCc1ccccc1`, 656 nM.
